Measurements as given in ChEMBL document CHEMBL5126600, “Discovery of the First-in-Class G9a/GLP Covalent Inhibitors” (J Med Chem, 2022).
Calls of active or inactive are those of the source. The rule behind the calls is not given here.

Legend:
[1] = biological target: Histone-lysine N-methyltransferase 2A (Homo sapiens) (UniProt Q03164); assay: Inhibition of N-terminal His-tagged MLL1 (3745 to 3969 residues) (unknown origin) expressed in Escherichia coli at 1 uM using 3H-SAM as a substrate relative to control
Summary of the method: (§1)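 Contracted 3H-SAM methyl-transfer scintillation proximity assay against a panel of methyltransferases; compound tested at 1 μM in duplicate; inhibition expressed as percent of control enzyme activity.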

[2] = biological target: Histone-lysine N-methyltransferase NSD2 (Homo sapiens) (UniProt O96028); assay: Inhibition of NSD2 (2 to 1365 residues) (unknown origin) at 1 uM expressed in baculovirus expression system using 3H-SAM as a substrate relative to control; summary of the method: as §1
Sequence of Histone-lysine N-methyltransferase NSD2 (Homo sapiens) (O96028 whole entry, the tested form may be a part): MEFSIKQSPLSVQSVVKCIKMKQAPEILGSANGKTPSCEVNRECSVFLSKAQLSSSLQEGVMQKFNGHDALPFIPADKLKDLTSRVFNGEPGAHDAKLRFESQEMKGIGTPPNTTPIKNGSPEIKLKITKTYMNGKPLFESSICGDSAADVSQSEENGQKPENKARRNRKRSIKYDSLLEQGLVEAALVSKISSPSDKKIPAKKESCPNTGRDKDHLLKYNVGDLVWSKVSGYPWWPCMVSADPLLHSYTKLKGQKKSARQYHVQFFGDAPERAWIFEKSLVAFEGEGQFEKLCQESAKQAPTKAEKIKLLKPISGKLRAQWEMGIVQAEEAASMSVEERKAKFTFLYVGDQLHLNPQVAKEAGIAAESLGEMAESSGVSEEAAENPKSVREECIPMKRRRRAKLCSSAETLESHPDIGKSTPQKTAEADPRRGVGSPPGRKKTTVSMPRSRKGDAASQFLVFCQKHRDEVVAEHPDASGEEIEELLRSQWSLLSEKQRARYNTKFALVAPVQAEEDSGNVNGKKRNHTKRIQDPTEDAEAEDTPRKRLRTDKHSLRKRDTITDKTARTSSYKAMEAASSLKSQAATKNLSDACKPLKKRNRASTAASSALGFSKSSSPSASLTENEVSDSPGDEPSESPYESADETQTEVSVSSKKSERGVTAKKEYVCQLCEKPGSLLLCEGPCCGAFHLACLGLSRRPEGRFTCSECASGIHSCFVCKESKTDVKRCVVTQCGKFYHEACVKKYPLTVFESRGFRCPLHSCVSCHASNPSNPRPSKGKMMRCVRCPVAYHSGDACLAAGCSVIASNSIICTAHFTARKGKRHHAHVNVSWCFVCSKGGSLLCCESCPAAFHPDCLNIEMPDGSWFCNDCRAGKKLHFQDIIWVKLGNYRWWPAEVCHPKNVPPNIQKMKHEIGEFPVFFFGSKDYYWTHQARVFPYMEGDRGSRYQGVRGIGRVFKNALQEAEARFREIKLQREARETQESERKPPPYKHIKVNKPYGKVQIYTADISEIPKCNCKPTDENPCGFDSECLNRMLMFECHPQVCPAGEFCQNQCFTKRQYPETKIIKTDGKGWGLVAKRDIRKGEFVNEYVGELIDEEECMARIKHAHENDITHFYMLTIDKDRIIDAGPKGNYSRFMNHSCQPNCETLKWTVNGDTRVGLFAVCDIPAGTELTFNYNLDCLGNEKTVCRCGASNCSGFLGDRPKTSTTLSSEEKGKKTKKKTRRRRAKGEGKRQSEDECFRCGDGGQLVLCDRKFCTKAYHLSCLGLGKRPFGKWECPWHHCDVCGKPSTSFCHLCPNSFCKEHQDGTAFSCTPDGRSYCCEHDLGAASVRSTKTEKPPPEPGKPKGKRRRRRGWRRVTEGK

[3] = biological target: T1, Histone-lysine N-methyltransferase EHMT2 (Homo sapiens) (UniProt Q96KQ7); assay: Inhibition of human G9a (913 to 1193 residues) assessed as covalent modification by measuring G9a adduct formation by mass spectrometry; conditions: time <= 120.0 min, TDE = time-dependent effect
T1 sequence (whole entry): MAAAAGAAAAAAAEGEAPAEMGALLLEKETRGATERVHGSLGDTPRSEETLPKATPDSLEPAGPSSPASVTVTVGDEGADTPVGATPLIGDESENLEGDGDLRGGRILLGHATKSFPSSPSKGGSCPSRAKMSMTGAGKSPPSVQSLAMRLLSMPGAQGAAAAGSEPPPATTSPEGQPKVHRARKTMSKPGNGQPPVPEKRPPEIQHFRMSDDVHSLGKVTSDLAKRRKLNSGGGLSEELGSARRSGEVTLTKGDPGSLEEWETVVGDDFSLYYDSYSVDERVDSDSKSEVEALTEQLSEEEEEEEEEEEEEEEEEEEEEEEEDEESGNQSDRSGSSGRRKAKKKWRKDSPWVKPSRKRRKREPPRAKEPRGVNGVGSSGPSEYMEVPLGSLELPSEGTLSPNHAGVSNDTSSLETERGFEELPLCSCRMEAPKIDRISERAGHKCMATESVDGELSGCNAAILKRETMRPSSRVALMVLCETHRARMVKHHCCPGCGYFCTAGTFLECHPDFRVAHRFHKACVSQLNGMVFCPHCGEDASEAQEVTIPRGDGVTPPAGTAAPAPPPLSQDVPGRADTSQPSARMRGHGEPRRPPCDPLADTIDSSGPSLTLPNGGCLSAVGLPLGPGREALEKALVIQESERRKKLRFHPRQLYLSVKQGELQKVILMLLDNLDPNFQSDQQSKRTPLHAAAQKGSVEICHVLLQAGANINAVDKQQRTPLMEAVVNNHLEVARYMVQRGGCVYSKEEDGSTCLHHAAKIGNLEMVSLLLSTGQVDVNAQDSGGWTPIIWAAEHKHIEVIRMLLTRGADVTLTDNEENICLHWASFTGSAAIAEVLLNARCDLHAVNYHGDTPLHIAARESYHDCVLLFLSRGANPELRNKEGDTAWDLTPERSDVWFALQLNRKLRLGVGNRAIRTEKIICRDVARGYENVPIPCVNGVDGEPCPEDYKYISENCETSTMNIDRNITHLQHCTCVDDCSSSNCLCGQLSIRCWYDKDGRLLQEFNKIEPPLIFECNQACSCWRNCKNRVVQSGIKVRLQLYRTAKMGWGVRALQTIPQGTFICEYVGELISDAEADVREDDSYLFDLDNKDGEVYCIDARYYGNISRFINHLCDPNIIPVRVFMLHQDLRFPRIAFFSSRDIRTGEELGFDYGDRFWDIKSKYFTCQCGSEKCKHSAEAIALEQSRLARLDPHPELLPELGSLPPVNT
Summary of the method: (§2)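 Purified G9a or GLP catalytic domain (5 μM) in 50 mM Tris-HCl pH 7.5, 150 mM NaCl incubated with 50 μM compound or DMSO at room temperature (1 h, or 30 and 60 min in time course); intact mass by ESI LC/MS-TOF; adduct % = adduct/(protein + adduct) × 100.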

[4] = biological target: Histone-lysine N-methyltransferase EHMT1 (Homo sapiens) (UniProt Q9H9B1); assay: Inhibition of human GLP (982 to 1266 residues) assessed as covalent modification by measuring GLP adduct formation by mass spectrometry; conditions: time <= 120.0 min, TDE = time-dependent effect; summary of the method: as §2
Sequence of Histone-lysine N-methyltransferase EHMT1 (Homo sapiens) (Q9H9B1 whole entry, the tested form may be a part): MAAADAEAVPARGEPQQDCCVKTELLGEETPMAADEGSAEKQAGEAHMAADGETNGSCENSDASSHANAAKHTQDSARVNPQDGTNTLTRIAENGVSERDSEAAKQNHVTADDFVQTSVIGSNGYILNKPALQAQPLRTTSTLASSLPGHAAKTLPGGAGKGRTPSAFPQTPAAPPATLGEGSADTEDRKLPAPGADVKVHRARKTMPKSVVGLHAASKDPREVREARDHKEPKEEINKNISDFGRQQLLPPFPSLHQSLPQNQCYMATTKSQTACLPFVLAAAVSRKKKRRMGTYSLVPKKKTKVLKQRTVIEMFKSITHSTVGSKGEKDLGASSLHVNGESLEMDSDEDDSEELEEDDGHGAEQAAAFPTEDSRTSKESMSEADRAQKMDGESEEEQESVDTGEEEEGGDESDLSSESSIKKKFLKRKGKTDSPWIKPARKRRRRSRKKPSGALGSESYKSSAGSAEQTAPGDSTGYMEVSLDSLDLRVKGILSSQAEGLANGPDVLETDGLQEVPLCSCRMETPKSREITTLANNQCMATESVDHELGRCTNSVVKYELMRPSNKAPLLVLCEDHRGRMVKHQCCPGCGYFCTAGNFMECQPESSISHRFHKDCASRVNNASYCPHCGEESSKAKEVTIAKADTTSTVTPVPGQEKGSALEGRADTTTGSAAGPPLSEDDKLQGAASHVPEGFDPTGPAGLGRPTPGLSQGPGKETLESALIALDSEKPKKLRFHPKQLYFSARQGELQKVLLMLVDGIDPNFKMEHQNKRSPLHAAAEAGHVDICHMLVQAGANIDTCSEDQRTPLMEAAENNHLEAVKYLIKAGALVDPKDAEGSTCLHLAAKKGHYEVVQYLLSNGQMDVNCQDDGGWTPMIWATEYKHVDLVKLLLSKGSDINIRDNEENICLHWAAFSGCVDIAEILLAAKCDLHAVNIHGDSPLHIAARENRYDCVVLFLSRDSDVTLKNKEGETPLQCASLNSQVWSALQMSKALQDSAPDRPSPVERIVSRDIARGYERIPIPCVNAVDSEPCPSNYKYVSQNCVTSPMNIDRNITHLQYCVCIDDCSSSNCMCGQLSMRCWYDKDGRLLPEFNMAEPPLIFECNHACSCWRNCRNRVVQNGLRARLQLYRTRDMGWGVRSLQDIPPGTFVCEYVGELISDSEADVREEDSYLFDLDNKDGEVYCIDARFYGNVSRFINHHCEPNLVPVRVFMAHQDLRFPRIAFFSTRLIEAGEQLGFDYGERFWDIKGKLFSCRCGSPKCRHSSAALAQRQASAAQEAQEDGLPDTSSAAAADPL

[5] = system: K562; assay: Down regulation of H3K9 dimethylation in human K562 cells at 0.2 to 5 uM incubated for 48 hrs by Western blot analysis; type: functional, cell-based; conditions: dose 0.2-5 µM
[6] = system: MDA-MB-231; assay: Cytotoxicity against human MDA-MB-231 cells after 3 days by CCK-8 assay; type: functional, cell-based; conditions: time 3.0 day
Summary of the method: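 MDA-MB-231 cells seeded at 1 × 10^4 per well in 96-well plates, exposed to compounds over a range of concentrations for 3 days.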

[7] = biological target: Protein arginine N-methyltransferase 8 (Homo sapiens) (UniProt Q9NR22); assay: Inhibition of N/C-terminal His-tagged PRMT8 (61 to 394 residues) (unknown origin) expressed in Escherichia coli at 1 uM using 3H-SAM as a substrate relative to control; summary of the method: as §1
Sequence of Protein arginine N-methyltransferase 8 (Homo sapiens) (Q9NR22 2-394 limits assumed): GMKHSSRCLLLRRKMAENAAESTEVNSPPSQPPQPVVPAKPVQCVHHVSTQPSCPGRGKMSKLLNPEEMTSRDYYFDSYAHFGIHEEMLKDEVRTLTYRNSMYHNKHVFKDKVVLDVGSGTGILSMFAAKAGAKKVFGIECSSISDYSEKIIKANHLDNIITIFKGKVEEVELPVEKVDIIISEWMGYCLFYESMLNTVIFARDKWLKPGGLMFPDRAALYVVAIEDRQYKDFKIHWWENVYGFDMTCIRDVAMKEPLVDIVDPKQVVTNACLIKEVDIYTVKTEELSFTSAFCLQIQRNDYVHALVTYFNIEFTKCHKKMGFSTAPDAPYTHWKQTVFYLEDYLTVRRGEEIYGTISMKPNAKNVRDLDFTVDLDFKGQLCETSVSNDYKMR

[8] = biological target: Protein arginine N-methyltransferase 7 (Homo sapiens) (UniProt Q9NVM4); assay: Inhibition of N-terminal His-tagged full-length recombinant human PRMT7 (2 to 692 residues) expressed in baculovirus expression system at 1 uM using 3H-SAM as a substrate relative to control; summary of the method: as §1
Sequence of Protein arginine N-methyltransferase 7 (Homo sapiens) (Q9NVM4 whole entry, the tested form may be a part): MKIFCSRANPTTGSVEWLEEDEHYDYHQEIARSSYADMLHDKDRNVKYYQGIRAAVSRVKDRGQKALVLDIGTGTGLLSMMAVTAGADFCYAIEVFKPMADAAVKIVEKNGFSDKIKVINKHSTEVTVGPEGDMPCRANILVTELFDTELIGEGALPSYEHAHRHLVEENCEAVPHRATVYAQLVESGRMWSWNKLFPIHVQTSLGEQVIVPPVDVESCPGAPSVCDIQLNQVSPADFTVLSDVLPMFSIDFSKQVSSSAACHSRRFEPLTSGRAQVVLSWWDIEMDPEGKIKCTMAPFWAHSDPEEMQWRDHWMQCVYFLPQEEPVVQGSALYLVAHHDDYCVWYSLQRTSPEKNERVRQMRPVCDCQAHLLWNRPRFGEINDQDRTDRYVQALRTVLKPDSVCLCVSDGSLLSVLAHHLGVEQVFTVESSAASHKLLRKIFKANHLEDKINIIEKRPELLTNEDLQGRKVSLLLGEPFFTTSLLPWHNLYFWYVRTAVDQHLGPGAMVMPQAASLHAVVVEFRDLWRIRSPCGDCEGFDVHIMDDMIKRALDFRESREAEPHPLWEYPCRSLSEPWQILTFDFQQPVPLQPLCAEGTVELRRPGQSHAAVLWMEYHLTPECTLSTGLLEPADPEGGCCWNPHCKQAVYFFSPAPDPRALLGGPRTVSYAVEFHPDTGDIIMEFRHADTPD

[9] = biological target: Protein arginine N-methyltransferase 6 (Homo sapiens) (UniProt Q96LA8); assay: Inhibition of N-terminal His-tagged full-length recombinant PRMT6 (2 to 375 residues) (unknown origin) expressed in baculovirus expression system at 1 uM using 3H-SAM as a substrate relative to control; summary of the method: as §1
Sequence of Protein arginine N-methyltransferase 6 (Homo sapiens) (Q96LA8 whole entry, looked up, the tested form may be a part): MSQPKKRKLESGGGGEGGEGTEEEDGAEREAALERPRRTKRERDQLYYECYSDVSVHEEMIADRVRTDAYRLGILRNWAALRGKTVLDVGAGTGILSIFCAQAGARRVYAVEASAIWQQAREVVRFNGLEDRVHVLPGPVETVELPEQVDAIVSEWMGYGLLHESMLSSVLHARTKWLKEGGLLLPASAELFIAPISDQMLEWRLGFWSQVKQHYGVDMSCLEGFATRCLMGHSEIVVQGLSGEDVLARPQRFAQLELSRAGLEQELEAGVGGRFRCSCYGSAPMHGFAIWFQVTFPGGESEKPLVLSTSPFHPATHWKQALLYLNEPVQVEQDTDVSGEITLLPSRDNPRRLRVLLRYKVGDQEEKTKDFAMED

[10] = biological target: Histone-lysine N-methyltransferase SMYD3 (Homo sapiens) (UniProt Q9H7B4); assay: Inhibition of recombinant human C-terminal His-tagged SMYD3 (2 to 428 residues) expressed in Sf9 insect cells at 1 uM using 3H-SAM as a substrate relative to control; summary of the method: as §1
Sequence of Histone-lysine N-methyltransferase SMYD3 (Homo sapiens) (Q9H7B4 whole entry, the tested form may be a part): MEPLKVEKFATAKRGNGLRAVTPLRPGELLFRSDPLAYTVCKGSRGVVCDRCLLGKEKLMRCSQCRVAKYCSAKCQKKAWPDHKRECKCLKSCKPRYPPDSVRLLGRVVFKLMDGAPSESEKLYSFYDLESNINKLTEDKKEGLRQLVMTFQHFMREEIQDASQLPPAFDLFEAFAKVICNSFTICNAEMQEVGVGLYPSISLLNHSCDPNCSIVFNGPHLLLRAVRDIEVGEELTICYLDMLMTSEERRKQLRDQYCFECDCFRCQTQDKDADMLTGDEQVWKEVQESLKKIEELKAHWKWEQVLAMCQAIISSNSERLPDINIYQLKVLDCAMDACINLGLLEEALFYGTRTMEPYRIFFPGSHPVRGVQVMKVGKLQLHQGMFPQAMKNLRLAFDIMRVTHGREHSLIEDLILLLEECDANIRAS

inhibition [1]: < 50% | inhibition [2]: < 50% | inhibition [3]: Tde | inhibition [4]: Tde | inhibition [7]: < 50% | inhibition [8]: < 50% | inhibition [9]: < 50% | inhibition [10]: < 50%
SMILES: C=CC(=O)Nc1cc(NC2CCN(C(C)C)CC2)c2cc(OC)c(OCCCN3CCCC3)cc2n1
Activity [5]: Active | Activity [6]: Active
